Measured values published in ChEMBL document CHEMBL2150881, “JD-5006 and JD-5037: peripherally restricted (PR) cannabinoid-1 receptor blockers related to SLV-319 (Ibipinabant) as metabolic disorder therapeutics devoid of CNS liabilities” (Bioorg Med Chem Lett, 2012).
pIC50: −log10 of the molar value.

What was measured:
[1] = target: Cannabinoid receptor 2 (Homo sapiens, UniProt P34972); experiment: Displacement of 3[H]ligand from recombinant human CB2 receptor
Summary of the method: (§1)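 Radioligand displacement from human recombinant CB1 and CB2 protein by a [³H] ligand. Initial screen at two concentrations in duplicate, with values >100 nM estimated. Percent inhibition read at 100 nM. IC₅₀ taken from four-point concentration curves run in duplicate.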

[2] = target: T1, Cannabinoid receptor 1 (Homo sapiens, UniProt P21554); experiment: Displacement of 3[H]ligand from recombinant human CB1 receptor; summary of the method: as §1
T1 sequence (P21554 whole entry): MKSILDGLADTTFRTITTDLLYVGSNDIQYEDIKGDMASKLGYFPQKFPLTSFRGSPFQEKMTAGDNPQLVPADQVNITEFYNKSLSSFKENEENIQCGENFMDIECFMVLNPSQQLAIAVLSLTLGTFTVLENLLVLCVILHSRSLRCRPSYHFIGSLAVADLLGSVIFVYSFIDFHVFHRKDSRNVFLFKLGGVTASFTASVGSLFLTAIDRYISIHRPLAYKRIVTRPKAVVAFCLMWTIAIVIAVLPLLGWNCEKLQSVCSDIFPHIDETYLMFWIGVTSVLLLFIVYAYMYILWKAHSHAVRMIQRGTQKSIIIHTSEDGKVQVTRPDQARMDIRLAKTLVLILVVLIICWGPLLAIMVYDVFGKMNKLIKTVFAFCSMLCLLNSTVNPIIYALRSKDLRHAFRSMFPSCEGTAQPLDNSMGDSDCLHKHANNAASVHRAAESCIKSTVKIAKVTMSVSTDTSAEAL

[3] = Apparent permeability from apical to basolateral side in MDR expressing MDCK cells by LC-MS-MS analysis; type: ADME, cell-based, Canis lupus familiaris; conditions: dog, MDCK-MDR1
Summary of the method: (§2)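 Permeability measured across MDR-MDCK kidney cell monolayers, giving apparent permeability (Papp) in the apical-to-basolateral and basolateral-to-apical directions.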

[4] = target: T1, Cannabinoid receptor 1; experiment: Displacement of 3[H]ligand from recombinant human CB1 receptor at 100 nM; summary of the method: as §1
[5] = tested on: Mus musculus; experiment: In vivo receptor occupancy at CB1 receptor in mouse cerebellum assessed as inhibition of [3H]SR141716A binding at 3 mg/kg, po for 3 days measured after 1 hr post last dose; type: functional
Summary of the method: (§3)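 Chow-fed mice dosed orally once daily at 3 or 30 mg/kg for 3 consecutive days, killed 1 h after the last dose. [3H]SR141716A was given by lateral tail-vein injection 30 min before euthanasia. Hippocampus, cerebellum and brain stem (reference region) were scintillation-counted as DPM/mg. Binding potential = (receptor − reference)/reference. Occupancy (%) = 100 × (vehicle BP − drug BP)/vehicle BP. 5 animals per dose.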

[6] = target: Cannabinoid receptor 1 (Mus musculus) (UniProt P47746); conditions: Cerebellum, 30 mg/kg
Cannabinoid receptor 1 (Mus musculus), sequence (P47746 whole entry): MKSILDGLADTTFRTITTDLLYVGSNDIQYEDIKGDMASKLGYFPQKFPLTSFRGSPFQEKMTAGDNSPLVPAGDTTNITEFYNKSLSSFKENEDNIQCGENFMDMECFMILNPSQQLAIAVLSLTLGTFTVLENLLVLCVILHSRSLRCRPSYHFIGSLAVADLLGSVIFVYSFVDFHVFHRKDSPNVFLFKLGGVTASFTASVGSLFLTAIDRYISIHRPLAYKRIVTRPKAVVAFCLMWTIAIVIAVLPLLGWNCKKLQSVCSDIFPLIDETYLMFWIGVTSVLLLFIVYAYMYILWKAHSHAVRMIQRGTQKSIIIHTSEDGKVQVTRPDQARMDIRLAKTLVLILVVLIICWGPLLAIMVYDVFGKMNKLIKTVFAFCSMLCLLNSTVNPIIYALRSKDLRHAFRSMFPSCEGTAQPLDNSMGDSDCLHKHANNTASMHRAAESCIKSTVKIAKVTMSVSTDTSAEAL

[7] = tested on: Mus musculus; experiment: In vivo receptor occupancy at CB1 receptor in mouse hippocampus assessed as inhibition of [3H]SR141716A binding at 3 mg/kg, po for 3 days measured after 1 hr post last dose; type: functional; summary of the method: as §3
[8] = tested on: Mus musculus; experiment: In vivo receptor occupancy at CB1 receptor in mouse hippocampus assessed as inhibition of [3H]SR141716A binding at 30 mg/kg, po for 3 days measured after 1 hr post last dose; type: functional; summary of the method: as §3
[9] = Efflux ratio of permeability from […] in MDR expressing MDCK cells; type: ADME, cell-based, Canis lupus familiaris; conditions: dog, MDCK-MDR1
[10] = Apparent permeability from basolateral to apical side in MDR expressing MDCK cells by LC-MS-MS analysis; type: ADME, cell-based, Canis lupus familiaris; conditions: dog, MDCK-MDR1; summary of the method: as §2
[11] = Plasma concentration in chow fed mouse at 100 mg/kg, po for 3 days measured after 1 hr post last dose; type: ADME, organism-based; set-up: dose 100 mg/kg, route oral
Summary of the method: (§4)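 Chow-fed mice were dosed orally at 100 or 20 mg/kg for 3 consecutive days. Plasma and brain were taken 1 h after the last dose. Proteins were precipitated with 3× volume ice-cold acetonitrile containing internal standard, then centrifuged 15 min at 4 °C. Analysis by LC/MS/MS against calibrators in plasma or brain homogenate (1000 to 1.6 nM). Brain is given as ng/gm and also as % of plasma.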

[12] = tested on: Brain; experiment: Drug uptake in chow fed mouse brain assessed per gram of tissue at 100 mg/kg, po for 3 days measured 1 hr post last dose; type: ADME, organism-based; set-up: dose 100 mg/kg, route oral; conditions: in vivo; summary of the method: as §4

Cannabinoid receptor 2, sequence (P34972 whole entry): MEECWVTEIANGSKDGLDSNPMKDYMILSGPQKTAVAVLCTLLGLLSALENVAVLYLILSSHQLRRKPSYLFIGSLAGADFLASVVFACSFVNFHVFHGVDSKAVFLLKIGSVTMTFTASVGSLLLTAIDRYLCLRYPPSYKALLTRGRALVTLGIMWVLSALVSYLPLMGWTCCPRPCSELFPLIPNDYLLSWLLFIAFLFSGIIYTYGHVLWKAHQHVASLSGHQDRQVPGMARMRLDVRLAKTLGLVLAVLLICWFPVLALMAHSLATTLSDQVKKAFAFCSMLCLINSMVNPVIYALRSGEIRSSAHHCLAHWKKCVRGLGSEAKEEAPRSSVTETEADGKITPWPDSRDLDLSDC

| Structure (SMILES) | pIC50 [1] | pIC50 [2] | further results |
| --- | --- | --- | --- |
| C[C@H](NC(=O)[C@H](C)N/C(=N\S(=O)(=O)c1ccc(Cl)cc1)N1CC(c2ccccc2)C(c2ccc(Cl)cc2)=N1)C(N)=O (stereo partly drawn) | < 5.30 | 7.57 | Papp A→B [3]: 0.3 ×10⁻⁶ cm/s |
| NC(=O)[C@H](Cc1ccccc1)N=C(NS(=O)(=O)c1ccc(Cl)cc1)N1CC(c2ccccc2)C(c2ccc(Cl)cc2)=N1 (stereo partly drawn) | < 5.30 | – | – |
| COc1ccc(S(=O)(=O)NC(=N[C@@H](C)C(N)=O)N2CC(c3ccccc3)C(c3ccc(Cl)cc3)=N2)cc1 (stereo partly drawn) | < 5.30 | 7.15 | – |
| C[C@@H](O)[C@H](N/C(=N\S(=O)(=O)c1ccc(Cl)cc1)N1CC(c2ccccc2)C(c2ccc(Cl)cc2)=N1)C(=O)N[C@@H](CO)C(N)=O (stereo partly drawn) | < 6.00 | 8.15 | – |
| C[C@H](O)[C@@H](N=C(NS(=O)(=O)c1ccc(Cl)cc1)N1CC(c2ccccc2)C(c2ccc(Cl)cc2)=N1)C(N)=O (stereo partly drawn) | < 5.30 | < 7.00 | – |
| CCOC(=O)[C@@H](O)CCN/C(=N\S(=O)(=O)c1ccc(Cl)cc1)N1CC(c2ccccc2)C(c2ccc(Cl)cc2)=N1 (stereo partly drawn) | – | – | inhibition [4]: 53% |
| CC(C)[C@H](N/C(=N\S(=O)(=O)c1ccc(Cl)cc1)N1CC(c2ccccc2)C(c2ccc(Cl)cc2)=N1)C(=O)N[C@@H](C)C(N)=O (stereo partly drawn) | < 5.30 | 7.00 | – |
| COc1ccc(S(=O)(=O)NC(=NCC(N)=O)N2CC(c3ccccc3)C(c3ccc(Cl)cc3)=N2)cc1 (stereo not drawn) | < 5.30 | 7.00 | – |
| NC(=O)[C@@H](N/C(=N\S(=O)(=O)c1ccc(Cl)cc1)N1CC(c2ccccc2)C(c2ccc(Cl)cc2)=N1)C1CCC1 (stereo partly drawn) | < 6.00 | 8.08 | – |
| CC(C)[C@H](N/C(=N\S(=O)(=O)c1ccc(Cl)cc1)N1C[C@H](c2ccccc2)C(c2ccc(Cl)cc2)=N1)C(N)=O | < 6.00 | 9.30 | Occ [5]: 0%; Occ [6]: 0%; Occ [7]: 10%; Occ [8]: 0% |
| CN/C(=N\S(=O)(=O)c1ccc(C(=O)O)cc1)N1CC(c2ccccc2)C(c2ccc(Cl)cc2)=N1 (racemic) | – | < 5.30 | – |
| O=C(O)[C@@H](O)CCN=C(NS(=O)(=O)c1ccc(Cl)cc1)N1CC(c2ccccc2)C(c2ccc(Cl)cc2)=N1 (stereo partly drawn) | – | < 6.00 | – |
| C[C@@H](O)[C@H](N/C(=N/S(=O)(=O)c1ccc(Cl)cc1)N1CC(c2ccccc2)C(c2ccc(Cl)cc2)=N1)C(N)=O (stereo partly drawn) | < 5.30 | 8.15 | efflux ratio [9]: > 20; Papp A→B [3]: < 0.9 ×10⁻⁶ cm/s; Papp B→A [10]: 18.6 ×10⁻⁶ cm/s |
| COc1cccc(S(=O)(=O)/N=C(\N[C@H](C(N)=O)C(C)C)N2CC(c3ccccc3)C(c3ccc(Cl)cc3)=N2)c1 (stereo partly drawn) | < 6.00 | 8.40 | – |
| COc1ccc(S(=O)(=O)/N=C(\N[C@@H](C)C(=O)N[C@@H](CO)C(N)=O)N2CC(c3ccccc3)C(c3ccc(Cl)cc3)=N2)cc1 (stereo partly drawn) | < 5.30 | < 7.00 | – |
| COC(=O)[C@H](C)N/C(=N\S(=O)(=O)c1ccc(Cl)cc1)N1CC(c2ccccc2)C(c2ccc(Cl)cc2)=N1 (stereo partly drawn) | – | – | inhibition [4]: 96% |
| NC(=O)[C@H](Cc1ccccc1)N/C(=N\S(=O)(=O)c1ccc(Cl)cc1)N1CC(c2ccccc2)C(c2ccc(Cl)cc2)=N1 (stereo partly drawn) | – | – | inhibition [4]: 61% |
| CC(C)[C@H](N/C(=N\S(=O)(=O)c1ccc(Cl)cc1)N1CC(c2ccccc2)C(c2ccc(Cl)cc2)=N1)C(N)=O (stereo partly drawn) | < 6.00 | 8.70 | Papp A→B [3]: 1.08 ×10⁻⁶ cm/s; concentration at 1 h [11]: 3850 ng/mL; Papp B→A [10]: 16.6 ×10⁻⁶ cm/s; Drug uptake ([12]; BLD = below limit of detection): BLD |
| C[C@H](N/C(=N\S(=O)(=O)c1ccc(O)cc1)N1CC(c2ccccc2)C(c2ccc(Cl)cc2)=N1)C(N)=O (stereo partly drawn) | < 5.30 | < 6.30 | – |
| CCOC(=O)Nc1ccc(S(=O)(=O)NC(=NC)N2CC(c3ccccc3)C(c3ccc(Cl)cc3)=N2)cc1 (racemic) | – | 6.52 | – |
| CNC(=NS(=O)(=O)c1ccc(Cl)cc1)N1CC(c2ccccc2)C(c2ccc(Cl)cc2)=N1 (racemic) [RAC-IBIPINABANT] | – | – | Papp A→B [3]: 9.45 ×10⁻⁶ cm/s; concentration at 1 h [11]: 5130 ng/mL; Papp B→A [10]: 10 ×10⁻⁶ cm/s; Drug uptake [12]: 2080 ng/g |
| CN=C(NS(=O)(=O)c1ccc(C(=O)NO)cc1)N1CC(c2ccccc2)C(c2ccc(Cl)cc2)=N1 (racemic) | – | < 5.30 | – |
| COc1ccc(S(=O)(=O)NC(=N[C@H](C(=O)NCC(N)=O)C(C)C)N2CC(c3ccccc3)C(c3ccc(Cl)cc3)=N2)cc1 (stereo partly drawn) | < 5.30 | < 7.00 | – |
| CC(C)[C@H](N/C(=N\S(=O)(=O)c1ccc(Cl)cc1)N1C[C@@H](c2ccccc2)C(c2ccc(Cl)cc2)=N1)C(N)=O | – | < 6.00 | – |
